From ChEMBL document CHEMBL5303300, “EUbOPEN Chemogenomics Library - Multiplex” (2023)
Several values for one entry are separate records, joined by “and”; a condition that tells them apart may be missing. Equal entries are not always repeated.

Legend:
Assay type in all cases: toxicity, cell-based
Fibroblast = assay: Multiplex assay against human fibroblast; settings: number of replicates 2
How it was run: (§1)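 Compound was added to live cells that had been stained at seeding with Hoechst33342, BioTracker Green Microtubule Cytoskeleton Dye, MitoTracker Red and Annexin V Alexa Fluor 680, and imaging followed on a CQ1 microscope at 37°C and 5% CO2. CellPathfinder machine-learning gating divided cells into Hoechst high-intensity objects or normal cells, normal cells into healthy, pyknosed or fragmented nuclei, and pyknosed cells into mitotic or apoptotic. Tubulin, mitochondrial-mass and membrane-permeability phenotypes are per cents of healthy-nucleus cells.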

U2OS = assay: Multiplex assay against U2OS; settings: human, number of replicates 2; how it was run: as §1
HEK-293T = assay: Multiplex assay against HEK293T; settings: human, number of replicates 2; how it was run: as §1
[1] = 12 h, 1 µM, compound concentration 1 uM
[2] = 12 h, 10 µM, compound concentration 10 uM
[3] = 24 h, 1 µM, compound concentration 1 uM
[4] = 24 h, 10 µM, compound concentration 10 uM
[5] = 48 h, 1 µM, compound concentration 1 uM
[6] = 48 h, 10 µM, compound concentration 10 uM

SMILES: CS(=O)(=O)c1ccc(C(=O)Nc2ccc(F)c(COc3ccc(Br)cc3CN3CC[C@H](O)C3)c2)c(Cl)c1.O=CO
- Population Apoptotic (%) (Fibroblast; [1]): 42% and 43%
- Population Fragmented Nuclei (%) (Fibroblast; [1]): 7% and 9%
- Population Healthy Nuclei (%) (Fibroblast; [1]): 63% and 67%
- Population Hoechst High Intensity Objects (%) (Fibroblast; [1]): 0%
- Population Normal (%) (Fibroblast; [1]): 100%
- Total Cell Count (Fibroblast; [1]): 217 and 239
- Population Apoptotic (%) (Fibroblast; [2]): 42% and 43%
- Population Fragmented Nuclei (%) (Fibroblast; [2]): 21%
- Population Healthy Nuclei (%) (Fibroblast; [2]): 50% and 52%
- Population Hoechst High Intensity Objects (%) (Fibroblast; [2]): 0%
- Population Normal (%) (Fibroblast; [2]): 100% and 99%
- Total Cell Count (Fibroblast; [2]): 194 and 258
- Population Apoptotic (%) (Fibroblast; [3]): 42% and 57%
- Population Fragmented Nuclei (%) (Fibroblast; [3]): 10% and 14%
- Population Healthy Nuclei (%) (Fibroblast; [3]): 64% and 69%
- Population Hoechst High Intensity Objects (%) (Fibroblast; [3]): 0%
- Population Normal (%) (Fibroblast; [3]): 100% and 99%
- Total Cell Count (Fibroblast; [3]): 220 and 253
- Population Apoptotic (%) (Fibroblast; [4]): 72% and 81%
- Population Fragmented Nuclei (%) (Fibroblast; [4]): 15%
- Population Healthy Nuclei (%) (Fibroblast; [4]): 62% and 52%
- Population Hoechst High Intensity Objects (%) (Fibroblast; [4]): 0%
- Population Normal (%) (Fibroblast; [4]): 100% and 99%
- Total Cell Count (Fibroblast; [4]): 197 and 255
- Population Apoptotic (%) (Fibroblast; [5]): 71% and 78%
- Population Fragmented Nuclei (%) (Fibroblast; [5]): 18% and 14%
- Population Healthy Nuclei (%) (Fibroblast; [5]): 64% and 73%
- Population Hoechst High Intensity Objects (%) (Fibroblast; [5]): 0%
- Population Normal (%) (Fibroblast; [5]): 99%
- Total Cell Count (Fibroblast; [5]): 244 and 243
- Population Apoptotic (%) (Fibroblast; [6]): 88%
- Population Fragmented Nuclei (%) (Fibroblast; [6]): 20% and 15%
- Population Healthy Nuclei (%) (Fibroblast; [6]): 58% and 63%
- Population Hoechst High Intensity Objects (%) (Fibroblast; [6]): 0%
- Population Normal (%) (Fibroblast; [6]): 100% and 98%
- Total Cell Count (Fibroblast; [6]): 178 and 242
- Population Apoptotic (%) (U2OS; [1]): 60%
- Population Healthy Nuclei (%) (U2OS; [1]): 60% and 82%
- Population Normal (%) (U2OS; [1]): 100%
- Population Pyknosed Nuclei (%) (U2OS; [1]): 10%
- Population Apoptotic (%) (U2OS; [2]): 91% and 68%
- Population Healthy Nuclei (%) (U2OS; [2]): 41% and 73%
- Population Normal (%) (U2OS; [2]): 100% and 98%
- Population Pyknosed Nuclei (%) (U2OS; [2]): 22%
- Population Apoptotic (%) (U2OS; [3]): 77% and 65%
- Population Healthy Nuclei (%) (U2OS; [3]): 62% and 84%
- Population Normal (%) (U2OS; [3]): 100%
- Population Pyknosed Nuclei (%) (U2OS; [3]): 13%
- Population Apoptotic (%) (U2OS; [4]): 71% and 92%
- Population Healthy Nuclei (%) (U2OS; [4]): 61% and 47%
- Population Normal (%) (U2OS; [4]): 98% and 100%
- Population Apoptotic (%) (U2OS; [5]): 100% and 93%
- Population Healthy Nuclei (%) (U2OS; [5]): 67% and 88%
- Population Normal (%) (U2OS; [5]): 100%
- Population Pyknosed Nuclei (%) (U2OS; [5]): 9%
- Population Apoptotic (%) (U2OS; [6]): 94% and 89%
- Population Healthy Nuclei (%) (U2OS; [6]): 23% and 51%
- Population Normal (%) (U2OS; [6]): 97% and 100%
- Population Pyknosed Nuclei (%) (U2OS; [6]): 41% and 39%
- Population Apoptotic (%) (HEK-293T; [1]): 55% and 45%
- Population Healthy Nuclei (%) (HEK-293T; [1]): 81% and 82%
- Population Mitotic Cells (%) (HEK-293T; [1]): 44% and 54%
- Population Normal (%) (HEK-293T; [1]): 94% and 93%
- Total Cell Count (HEK-293T; [1]): 519 and 629
- Population Apoptotic (%) (HEK-293T; [2]): 61% and 58%
- Population Healthy Nuclei (%) (HEK-293T; [2]): 87% and 82%
- Population Normal (%) (HEK-293T; [2]): 91% and 88%
- Total Cell Count (HEK-293T; [2]): 484 and 427
- Population Apoptotic (%) (HEK-293T; [3]): 60% and 47%
- Population Healthy Nuclei (%) (HEK-293T; [3]): 80% and 83%
- Population Mitotic Cells (%) (HEK-293T; [3]): 52%
- Population Normal (%) (HEK-293T; [3]): 92% and 93%
- Total Cell Count (HEK-293T; [3]): 796 and 885
- Population Apoptotic (%) (HEK-293T; [4]): 69% and 68%
- Population Healthy Nuclei (%) (HEK-293T; [4]): 85% and 79%
- Population Mitotic Cells (%) (HEK-293T; [4]): 30%
- Population Normal (%) (HEK-293T; [4]): 90% and 91%
- Total Cell Count (HEK-293T; [4]): 489 and 456
- Population Apoptotic (%) (HEK-293T; [5]): 29% and 26%
- Population Healthy Nuclei (%) (HEK-293T; [5]): 83% and 86%
- Population Mitotic Cells (%) (HEK-293T; [5]): 70% and 73%
- Population Normal (%) (HEK-293T; [5]): 89% and 92%
- Total Cell Count (HEK-293T; [5]): 1639 and 1757
- Population Apoptotic (%) (HEK-293T; [6]): 74% and 55%
- Population Healthy Nuclei (%) (HEK-293T; [6]): 82% and 85%
- Population Mitotic Cells (%) (HEK-293T; [6]): 25% and 44%
- Population Normal (%) (HEK-293T; [6]): 86% and 90%
- Total Cell Count (HEK-293T; [6]): 548 and 631
